In brackets after ≈: the same amount, converted by molar mass.
Key:
Escherichia coli = experiment: Antibacterial assay; assay type: cell-based; conditions: Gram-negative
Pseudomonas aeruginosa = experiment: Antibacterial assay; assay type: cell-based; conditions: Gram-negative
Proteus vulgaris = experiment: Antibacterial assay; assay type: cell-based; conditions: Gram-negative
Bacillus subtilis = experiment: Antibacterial assay; assay type: cell-based; conditions: Gram-positive
Staphylococcus aureus = experiment: Antibacterial assay; assay type: cell-based; conditions: Gram-positive
HepG2 cells [1] = experiment: Cell viability; assay type: cell-based; conditions: Homo sapiens, HepG2, read-out: IC50 (mean ± SD; n = 3)
In short: (§1)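 Cells were grown in medium with 10% FBS and penicillin/streptomycin 100 units/mL, humidified, at 37 °C and 5% CO2; HT-29 and HEKa were in RPMI-1640. About 2000 cells/well were seeded in 96-well plates. Cells were rinsed once with PBS and five times with distilled water.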

PC-3 cells = experiment: Cell viability; assay type: cell-based; conditions: Homo sapiens, PC-3, read-out: IC50 (mean ± SD; n = 3)
In short: as §1

HT-29 cells [2] = experiment: Cell viability; assay type: cell-based; conditions: Homo sapiens, HT-29, read-out: IC50 (mean ± SD; n = 3)
In short: as §1

HEKa cells = experiment: Cell viability; assay type: cell-based; conditions: Homo sapiens, read-out: IC50 (mean ± SD; n = 3)
In short: as §1

[3] = DPPH free radical scavenging assay; conditions: t = 16 min
In short: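 Radical scavenging was read by absorbance. Percent inhibition = (Abs0 − AbsT)/Abs0 × 100, where Abs0 is the control at t = 0 and AbsT is the sample with DPPH at t = 16 min.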

HepG2 cells [4] = experiment: Cell cycle analysis; assay type: cell-based, human; conditions: HepG2, 48 h
HT-29 cells [5] = experiment: Cell cycle analysis; assay type: cell-based, human; conditions: HT-29, 48 h
Candida albicans = experiment: Antifungal assay; assay type: cell-based; conditions: C. albicans
In short: (§2)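 Antifungal agar diffusion read as inhibition zone diameter in mm, with amphotericin B as positive control.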

C. tropicalis = experiment: Antifungal assay; assay type: cell-based, Candida tropicals
In short: as §2

Aspergillus flavus = experiment: Antifungal assay; assay type: cell-based; conditions: A. flavus
In short: as §2

Aspergillus niger = experiment: Antifungal assay; assay type: cell-based; conditions: A. niger
In short: as §2

With CC1(C)S[C@@H]2[C@H](NC(=O)[C@H](N)c3ccc(O)cc3)C(=O)N2[C@H]1C(=O)O [Amoxicillin] the Inhibition zone (Escherichia coli) was 33 ± 2.90 mm, the Inhibition zone (Pseudomonas aeruginosa) was 39 ± 2.40 mm and the Inhibition zone (Proteus vulgaris) was 30 ± 4.00 mm. It also gave an Inhibition zone (Bacillus subtilis) of 23 ± 6.40 mm and an Inhibition zone (Staphylococcus aureus) of 20 ± 1.90 mm.

CC1(C)C[C@H](O)C[C@@]2(C)OC(=O)C=C12 [Compound 3, loliolide] showed an IC50 (HepG2 cells [1]) of 4.6 ± 0.51 µg/mL (≈ 23.4 µM), an IC50 (PC-3 cells) of 11.9 ± 1.31 µg/mL (≈ 60.6 µM) and an IC50 (HT-29 cells [2]) of 8.9 ± 0.97 µg/mL (≈ 45.4 µM). It also gave an IC50 (HEKa cells) of 3.1 ± 0.1 µg/mL (≈ 15.8 µM), an Inhibition zone (Escherichia coli) of 10 ± 1.40 mm and an Inhibition zone (Pseudomonas aeruginosa) of 09 ± 1.20 mm. For the same compound, the Inhibition zone (Proteus vulgaris) was 10 ± 1.50 mm, the Inhibition zone (Bacillus subtilis) was 15 ± 1.70 mm and the Inhibition zone (Staphylococcus aureus) was 16 ± 1.90 mm. The “IC50 (DPPH free radical scavenging)” value [3] was 55.9 µg/mL (≈ 285 µM).

In the case of COc1cccc2c1C(=O)c1c(O)c3c(c(O)c1C2=O)C[C@@](O)(C(=O)CO)C[C@@H]3O[C@H]1C[C@H](N)[C@H](O)[C@H](C)O1 [Doxorubicin], the IC50 (HT-29 cells [2]) is reported as 1.7 ± 0.02 µg/mL (≈ 3.13 µM), the IC50 (HEKa cells) is reported as 0.7 ± 0.04 µg/mL (≈ 1.29 µM) and the “cell cycle arrest phase” value (HepG2 cells [4]) is reported as “arrested in G2 phase”. The “cell cycle arrest phase” value (HT-29 cells [5]) was “arrested in G2 phase”.

With C[C@@H]1[C@H](O)[C@@H](C)/C=C/C=C/C=C/C=C/C=C/C=C/C=C/[C@H](O[C@@H]2O[C@H](C)[C@@H](O)[C@H](N)[C@@H]2O)C[C@@H]2O[C@](O)(C[C@@H](O)C[C@@H](O)[C@H](O)CC[C@@H](O)C[C@@H](O)CC(=O)O[C@H]1C)C[C@H](O)[C@H]2C(=O)O [amphotericin B] the “diameter of inhibition zone” value (Candida albicans) was 29 ± 0.90 mm, the “diameter of inhibition zone” value (C. tropicalis) was 25 ± 0.87 mm and the “diameter of inhibition zone” value (Aspergillus flavus) was 33 ± 1.11 mm. For the same compound, the “diameter of inhibition zone” value (Aspergillus niger) was 41 ± 0.70 mm.

In the case of O=C1O[C@H]([C@@H](O)CO)C(O)=C1O [vitamin C], the “IC50 (DPPH free radical scavenging)” value [3] is reported as 14.2 µg/mL (≈ 80.6 µM).

From article PMC10203771 (Saudi Pharmaceutical Journal : SPJ, 2023)
